Experimental data as given in ChEMBL document CHEMBL4715934, “Discovery of Imidazopyridines as Potent Inhibitors of Indoleamine 2,3-Dioxygenase 1 for Cancer Immunotherapy” (ACS Med Chem Lett, 2021).

Experiments:
[1] = biological target: T1, Indoleamine 2,3-dioxygenase 1 (Homo sapiens, UniProt P14902); experiment: Inhibition of IDO1 in recombinant IFN-gamma induced human HeLa cells incubated for 18 hrs by fluorescence microplate reader assay
Summary of the method: (§1)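 HeLa (human) or M109 (murine) cells induced with IFNγ to express IDO1, then cellular IDO1 activity measured; values are the average of N = 2 unless noted.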

[2] = Metabolic stability in mouse liver microsomes assessed as parent compound remaining at 0.5 uM after 10 mins; assay type: ADME, Microsome; conditions: read-out: Stabilty
Summary of the method: (§2)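 Parent compound at 0.5 μM incubated 10 min with 1 mg/mL human, mouse or rat liver microsomes; fraction of parent remaining reported; average of N = 2 unless noted.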

[3] = Metabolic stability in human liver microsomes assessed as parent compound remaining at 0.5 uM after 10 mins; assay type: ADME, Microsome; conditions: read-out: Stabilty; summary of the method: as §2
[4] = biological target: Indoleamine 2,3-dioxygenase 1 (Mus musculus, UniProt P28776); experiment: Inhibition of IDO1 in recombinant IFN-gamma induced mouse M109 cells incubated for 18 hrs by fluorescence microplate reader assay; assay type: cell-based; summary of the method: as §1
[5] = Metabolic stability in rat liver microsomes assessed as parent compound remaining at 0.5 uM after 10 mins; assay type: ADME, Microsome; conditions: read-out: Stabilty; summary of the method: as §2
[6] = biological target: T1, Indoleamine 2,3-dioxygenase 1; experiment: Inhibition of IDO1 in IFN-gamma/LPS induced human whole blood assessed as tryptophan/kynurenine level measured after 18 hrs by RapidFire mass spectrometry; assay type: tissue-based

T1 sequence (P14902 whole entry): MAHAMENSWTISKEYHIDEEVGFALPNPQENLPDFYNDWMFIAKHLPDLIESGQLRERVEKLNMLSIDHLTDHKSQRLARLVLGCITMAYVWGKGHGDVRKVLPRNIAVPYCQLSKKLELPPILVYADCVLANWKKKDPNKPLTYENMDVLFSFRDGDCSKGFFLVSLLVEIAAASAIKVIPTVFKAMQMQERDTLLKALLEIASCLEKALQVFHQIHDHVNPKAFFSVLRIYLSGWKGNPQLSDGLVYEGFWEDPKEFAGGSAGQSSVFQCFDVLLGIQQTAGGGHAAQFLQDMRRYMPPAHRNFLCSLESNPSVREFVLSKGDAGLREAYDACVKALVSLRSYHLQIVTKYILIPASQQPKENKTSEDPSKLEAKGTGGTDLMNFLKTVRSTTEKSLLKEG
Sequence of Indoleamine 2,3-dioxygenase 1 (Mus musculus, UniProt P28776) (P28776 whole entry): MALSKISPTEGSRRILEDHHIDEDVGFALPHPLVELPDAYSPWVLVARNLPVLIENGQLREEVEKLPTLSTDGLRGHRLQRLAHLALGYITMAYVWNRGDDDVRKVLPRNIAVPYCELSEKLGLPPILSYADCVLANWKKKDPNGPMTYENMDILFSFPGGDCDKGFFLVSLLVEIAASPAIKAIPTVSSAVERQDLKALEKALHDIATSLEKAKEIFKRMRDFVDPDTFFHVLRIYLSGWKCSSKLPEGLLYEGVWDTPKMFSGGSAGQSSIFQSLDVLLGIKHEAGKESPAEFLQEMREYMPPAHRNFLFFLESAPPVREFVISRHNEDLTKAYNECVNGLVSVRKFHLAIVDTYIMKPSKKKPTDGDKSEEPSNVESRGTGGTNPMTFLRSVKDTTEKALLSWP

Row | SMILES | IC50 [1] [nM] | remaining at 10 min, 0.5 µM [2] [%] | remaining at 10 min, 0.5 µM [3] [%] | IC50 [4] [nM] | remaining at 10 min, 0.5 µM [5] [%] | IC50 [6] [nM]
1 | CCC(Nc1nnc(-c2ccc(OC)cc2)o1)[C@H]1CC[C@@H](c2ccnc3c(F)cc(F)cc32)CC1 (stereo partly drawn) | 3 | 8 | 54 | 36 | 52 | 14
2 | CCC(c1nc2ncc(Cl)cc2[nH]1)[C@H]1CC[C@@H](c2ccnc3ccc(F)cc32)CC1 (stereo partly drawn) | 2 | 7 | 78 | 5 | 35 | 6
3 | C[C@@H](c1nc2ccc(F)cc2[nH]1)[C@H]1CC[C@@H](c2ccnc3ccc(F)cc32)CC1 | 3 | 5 | 42 | 22 | 0 | 
4 | CCC(Nc1nnc(-c2ccc(OC)cc2)o1)[C@H]1CC[C@@H](c2ccnc3ccc(C(F)(F)F)cc32)CC1 (stereo partly drawn) | 3 | 39 | 83 | 6 | 100 | 50
5 | C[C@@H](c1nc2ccc(Cl)cc2[nH]1)[C@H]1CC[C@@H](c2ccnc3ccc(F)cc32)CC1 | 3 |  |  |  | 8 | 32
6 | COCC(Nc1nnc(-c2ccc(OC)cc2)o1)[C@H]1CC[C@@H](c2ccnc3ccc(F)cc32)CC1 (stereo partly drawn) | 3 | 19 | 57 | 44 | 24 | 31
7 | CCC(c1nc2ccc(Cl)cc2[nH]1)[C@H]1CC[C@@H](c2ccnc3ccc(F)cc32)CC1 (stereo partly drawn) | 2 | 49 | 82 | 3 | 27 | 9

Second part, the molecule after the results:

Row | IC50 [1] [nM] | remaining at 10 min, 0.5 µM [2] [%] | remaining at 10 min, 0.5 µM [3] [%] | IC50 [4] [nM] | remaining at 10 min, 0.5 µM [5] [%] | IC50 [6] [nM] | SMILES
8 | 495 | 78 | 97 | 631 | 62 |  | C[C@@H](c1ncc(-c2ccc(Cl)cc2)o1)[C@H]1CC[C@@H](c2ccnc3ccc(F)cc32)CC1
9 | 20 | 69 | 88 | 286 | 82 |  | C[C@@H](c1nnc(-c2ccc(Cl)cc2)[nH]1)[C@H]1CC[C@@H](c2ccnc3ccc(F)cc32)CC1
10 | 239 | 41 | 68 | 348 | 23 |  | C[C@@H](c1nnc(-c2ccc(Cl)cc2)o1)[C@H]1CC[C@@H](c2ccnc3ccc(F)cc32)CC1
